{
  "source": "ChEMBL document CHEMBL1157620",
  "about": "“1-(Aryl)-6-[alkoxyalkyl]-3-azabicyclo[3.1.0]hexanes and 6-(aryl)-6-[alkoxyalkyl]-3-azabicyclo[3.1.0]hexanes: a new series of potent and selective triple reuptake inhibitors” (J Med Chem, 2010)",
  "format_in_all_cases": "cell-based",
  "key": {"[1]": {"biological_target": "Sodium-dependent serotonin transporter (Homo sapiens, UniProt P31645)", "sequence (P31645 whole entry)": "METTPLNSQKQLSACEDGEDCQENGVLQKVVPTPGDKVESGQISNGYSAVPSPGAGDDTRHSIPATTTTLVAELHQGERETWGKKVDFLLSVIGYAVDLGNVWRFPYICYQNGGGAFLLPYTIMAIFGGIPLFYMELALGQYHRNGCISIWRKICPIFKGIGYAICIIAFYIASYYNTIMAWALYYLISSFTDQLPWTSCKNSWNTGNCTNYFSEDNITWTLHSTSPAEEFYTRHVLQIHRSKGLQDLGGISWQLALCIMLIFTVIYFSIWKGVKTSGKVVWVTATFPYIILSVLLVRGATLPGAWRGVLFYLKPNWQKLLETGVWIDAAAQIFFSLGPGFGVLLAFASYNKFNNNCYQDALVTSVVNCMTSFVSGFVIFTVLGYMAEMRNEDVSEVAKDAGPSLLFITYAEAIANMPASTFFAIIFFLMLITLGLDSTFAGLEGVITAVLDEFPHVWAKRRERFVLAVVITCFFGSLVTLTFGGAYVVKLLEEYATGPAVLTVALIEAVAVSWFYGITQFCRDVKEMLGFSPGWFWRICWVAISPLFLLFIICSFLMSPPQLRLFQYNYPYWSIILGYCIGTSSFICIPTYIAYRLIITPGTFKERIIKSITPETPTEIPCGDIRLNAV", "experiment": "Displacement of [3H]citalopram from human recombinant SERT expressed in BacMam virus-transduced cells by scintillation proximity assay", "how_it_was_run": "(§1)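 BacMam-transduced membranes in SPA format. SERT: 1 mg/mL beads, 6 μg/mL membranes, 3 nM [3H]citalopram. NET: 2 mg/mL beads, 40 μg/mL membranes, 10 nM [3H]nisoxetine. Incubated overnight at room temperature; pKi from pIC50 by Cheng-Prusoff.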"}, "[2]": {"biological_target": "Sodium-dependent dopamine transporter (Homo sapiens, UniProt Q01959)", "sequence (Q01959 whole entry)": "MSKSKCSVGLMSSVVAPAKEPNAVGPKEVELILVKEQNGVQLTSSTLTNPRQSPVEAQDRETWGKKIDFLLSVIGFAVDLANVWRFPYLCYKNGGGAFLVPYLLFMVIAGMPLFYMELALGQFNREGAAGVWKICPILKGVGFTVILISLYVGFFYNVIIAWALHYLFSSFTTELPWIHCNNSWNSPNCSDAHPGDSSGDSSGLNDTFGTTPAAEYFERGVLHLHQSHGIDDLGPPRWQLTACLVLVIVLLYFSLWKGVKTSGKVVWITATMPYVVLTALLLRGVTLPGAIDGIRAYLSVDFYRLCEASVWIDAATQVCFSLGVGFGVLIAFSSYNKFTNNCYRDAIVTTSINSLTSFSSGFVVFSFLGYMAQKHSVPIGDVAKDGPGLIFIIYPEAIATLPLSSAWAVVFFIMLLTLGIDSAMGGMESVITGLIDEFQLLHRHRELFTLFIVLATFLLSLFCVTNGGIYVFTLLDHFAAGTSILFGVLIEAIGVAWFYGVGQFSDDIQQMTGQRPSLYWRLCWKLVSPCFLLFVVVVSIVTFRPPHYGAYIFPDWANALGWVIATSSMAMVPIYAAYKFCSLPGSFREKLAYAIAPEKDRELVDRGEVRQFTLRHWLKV", "experiment": "Displacement of [3H]WIN-35428 from human recombinant DAT expressed in BacMam virus-transduced cells by scintillation proximity assay"}, "[3]": {"biological_target": "Sodium-dependent noradrenaline transporter (Homo sapiens, UniProt P23975)", "sequence (P23975 whole entry)": "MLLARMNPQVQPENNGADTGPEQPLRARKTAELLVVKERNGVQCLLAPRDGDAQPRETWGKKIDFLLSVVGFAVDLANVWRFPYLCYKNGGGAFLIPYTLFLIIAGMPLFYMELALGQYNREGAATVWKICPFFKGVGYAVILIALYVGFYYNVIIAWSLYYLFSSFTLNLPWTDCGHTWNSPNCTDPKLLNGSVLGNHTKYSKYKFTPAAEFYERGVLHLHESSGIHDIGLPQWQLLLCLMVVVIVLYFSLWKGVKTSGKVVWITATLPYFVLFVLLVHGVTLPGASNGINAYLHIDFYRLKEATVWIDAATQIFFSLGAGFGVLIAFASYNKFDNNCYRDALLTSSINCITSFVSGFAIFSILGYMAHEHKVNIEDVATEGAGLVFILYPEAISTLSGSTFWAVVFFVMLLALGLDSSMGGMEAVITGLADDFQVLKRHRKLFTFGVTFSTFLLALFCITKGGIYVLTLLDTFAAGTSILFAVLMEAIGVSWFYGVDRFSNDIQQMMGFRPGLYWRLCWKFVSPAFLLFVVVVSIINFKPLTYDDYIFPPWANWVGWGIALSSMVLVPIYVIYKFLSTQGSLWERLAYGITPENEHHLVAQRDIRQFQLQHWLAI", "experiment": "Displacement of [3H]nisoxetine from human recombinant NET expressed in BacMam virus-transduced cells by scintillation proximity assay", "how_it_was_run": "as §1"}},
  "data": [
    {"smiles": "CC(C)OCC[C@]1(c2ccc(Cl)c(Cl)c2)[C@@H]2CNC[C@@H]21", "values": [
      {"measurement": "Ki", "setting": "[1]", "value": 0.316, "unit": "nM"},
      {"measurement": "Ki", "setting": "[2]", "value": 6.31, "unit": "nM"},
      {"measurement": "Ki", "setting": "[3]", "value": 1.58, "unit": "nM"}
    ]},
    {"smiles": "COCC[C@]1(c2ccc(Cl)c(Cl)c2)[C@@H]2CNC[C@@H]21", "values": [
      {"measurement": "Ki", "setting": "[1]", "value": 0.316, "unit": "nM"},
      {"measurement": "Ki", "setting": "[2]", "value": 10, "unit": "nM"},
      {"measurement": "Ki", "setting": "[3]", "value": 7.94, "unit": "nM"}
    ]},
    {"smiles": "Clc1ccc([C@@]2(CCOC3CCC3)[C@@H]3CNC[C@@H]32)cc1Cl", "values": [
      {"measurement": "Ki", "setting": "[1]", "value": 0.2, "unit": "nM"},
      {"measurement": "Ki", "setting": "[2]", "value": 6.31, "unit": "nM"},
      {"measurement": "Ki", "setting": "[3]", "value": 3.98, "unit": "nM"}
    ]},
    {"smiles": "COCC[C@H]1[C@]2(C)CNC[C@]12c1ccc(Cl)c(Cl)c1", "note": "(racemic)", "values": [
      {"measurement": "Ki", "setting": "[1]", "value": 0.794, "unit": "nM"},
      {"measurement": "Ki", "setting": "[2]", "value": 63.1, "unit": "nM"},
      {"measurement": "Ki", "setting": "[3]", "value": 3.16, "unit": "nM"}
    ]},
    {"smiles": "OC[C@@H]1[C@@H]2CNC[C@]12c1ccc(Cl)c(Cl)c1", "note": "(racemic)", "values": [
      {"measurement": "Ki", "setting": "[1]", "value": 51.3, "unit": "nM"},
      {"measurement": "Ki", "setting": "[2]", "value": 479, "unit": "nM"},
      {"measurement": "Ki", "setting": "[3]", "value": 182, "unit": "nM"}
    ]},
    {"smiles": "Cc1cnc([C@H]2[C@@H]3CNC[C@@]32c2ccc(Cl)c(Cl)c2)o1", "note": "(racemic)", "values": [
      {"measurement": "Ki", "setting": "[1]", "value": 15.8, "unit": "nM"},
      {"measurement": "Ki", "setting": "[2]", "value": 126, "unit": "nM"},
      {"measurement": "Ki", "setting": "[3]", "value": 20, "unit": "nM"}
    ]},
    {"smiles": "CCC(C)OCC[C@]1(c2ccc(Cl)c(Cl)c2)[C@@H]2CNC[C@@H]21", "note": "(mixture of isomers)", "values": [
      {"measurement": "Ki", "setting": "[1]", "value": 0.316, "unit": "nM"},
      {"measurement": "Ki", "setting": "[2]", "value": 5.01, "unit": "nM"},
      {"measurement": "Ki", "setting": "[3]", "value": 3.98, "unit": "nM"}
    ]},
    {"smiles": "CCOCC[C@H]1[C@@H]2CNC[C@]12c1ccc(Cl)c(Cl)c1", "note": "(racemic)", "values": [
      {"measurement": "Ki", "setting": "[1]", "value": 0.794, "unit": "nM"},
      {"measurement": "Ki", "setting": "[2]", "value": 79.4, "unit": "nM"},
      {"measurement": "Ki", "setting": "[3]", "value": 3.98, "unit": "nM"}
    ]},
    {"smiles": "OCC[C@H]1[C@@H]2CNC[C@]12c1ccc(Cl)c(Cl)c1", "note": "(racemic)", "values": [
      {"measurement": "Ki", "setting": "[1]", "value": 2.51, "unit": "nM"},
      {"measurement": "Ki", "setting": "[2]", "value": 79.4, "unit": "nM"},
      {"measurement": "Ki", "setting": "[3]", "value": 7.94, "unit": "nM"}
    ]},
    {"smiles": "CCC(C)OC[C@]1(c2ccc(Cl)c(Cl)c2)[C@@H]2CNC[C@@H]21", "note": "(mixture of isomers)", "values": [
      {"measurement": "Ki", "setting": "[1]", "value": 0.251, "unit": "nM"},
      {"measurement": "Ki", "setting": "[2]", "value": 7.94, "unit": "nM"},
      {"measurement": "Ki", "setting": "[3]", "value": 2, "unit": "nM"}
    ]},
    {"smiles": "Fc1ccc(OC[C@H]2[C@@H]3CNC[C@@]32c2ccc(Cl)c(Cl)c2)cc1", "note": "(racemic)", "values": [
      {"measurement": "Ki", "setting": "[1]", "value": 1.26, "unit": "nM"},
      {"measurement": "Ki", "setting": "[2]", "value": 79.4, "unit": "nM"},
      {"measurement": "Ki", "setting": "[3]", "value": 39.8, "unit": "nM"}
    ]},
    {"smiles": "CCC[C@H]1[C@@H]2CNC[C@]12c1ccc(Cl)c(Cl)c1", "note": "(racemic)", "values": [
      {"measurement": "Ki", "setting": "[1]", "value": 1, "unit": "nM"},
      {"measurement": "Ki", "setting": "[2]", "value": 25.1, "unit": "nM"},
      {"measurement": "Ki", "setting": "[3]", "value": 2, "unit": "nM"}
    ]},
    {"smiles": "COC[C@@H]1[C@@H]2CNC[C@]12c1ccc(Cl)c(Cl)c1", "note": "(racemic)", "values": [
      {"measurement": "Ki", "setting": "[1]", "value": 72.4, "unit": "nM"},
      {"measurement": "Ki", "setting": "[2]", "value": 661, "unit": "nM"},
      {"measurement": "Ki", "setting": "[3]", "value": 1290, "unit": "nM"}
    ]},
    {"smiles": "Clc1ccc([C@]23CNC[C@H]2[C@@H]3COC2CCCCC2)cc1Cl", "note": "(racemic)", "values": [
      {"measurement": "Ki", "setting": "[1]", "value": 1, "unit": "nM"},
      {"measurement": "Ki", "setting": "[2]", "value": 20, "unit": "nM"},
      {"measurement": "Ki", "setting": "[3]", "value": 2, "unit": "nM"}
    ]},
    {"smiles": "OC[C@H]1[C@@H]2CNC[C@]12c1ccc(Cl)c(Cl)c1", "note": "(racemic)", "values": [
      {"measurement": "Ki", "setting": "[1]", "value": 15.5, "unit": "nM"},
      {"measurement": "Ki", "setting": "[2]", "value": 457, "unit": "nM"},
      {"measurement": "Ki", "setting": "[3]", "value": 28.8, "unit": "nM"}
    ]},
    {"smiles": "Clc1ccc([C@]23CNC[C@H]2[C@H]3COCC2CC2)cc1Cl", "note": "(racemic)", "values": [
      {"measurement": "Ki", "setting": "[1]", "value": 31.6, "unit": "nM"},
      {"measurement": "Ki", "setting": "[2]", "value": 501, "unit": "nM"},
      {"measurement": "Ki", "setting": "[3]", "value": 126, "unit": "nM"}
    ]},
    {"smiles": "CN(C)C[C@H]1[C@@H]2CNC[C@@]21c1ccc(Cl)c(Cl)c1", "note": "(racemic)", "values": [
      {"measurement": "Ki", "setting": "[1]", "value": 3.98, "unit": "nM"},
      {"measurement": "Ki", "setting": "[2]", "value": 631, "unit": "nM"},
      {"measurement": "Ki", "setting": "[3]", "value": 31.6, "unit": "nM"}
    ]},
    {"smiles": "COCC[C@H]1[C@@]2(c3ccc(Cl)c(Cl)c3)CNC[C@]12C", "note": "(relative stereo)", "values": [
      {"measurement": "Ki", "setting": "[1]", "value": 31.6, "unit": "nM"},
      {"measurement": "Ki", "setting": "[2]", "value": 126, "unit": "nM"},
      {"measurement": "Ki", "setting": "[3]", "value": 1000, "unit": "nM"}
    ]},
    {"smiles": "Clc1ccc([C@]23CNC[C@H]2[C@@H]3COC2CCCC2)cc1Cl", "note": "(relative stereo)", "values": [
      {"measurement": "Ki", "setting": "[1]", "value": 0.251, "unit": "nM"},
      {"measurement": "Ki", "setting": "[2]", "value": 2.51, "unit": "nM"},
      {"measurement": "Ki", "setting": "[3]", "value": 0.158, "unit": "nM"}
    ]},
    {"smiles": "CSC[C@H]1[C@@H]2CNC[C@@]21c1ccc(Cl)c(Cl)c1", "note": "(relative stereo)", "values": [
      {"measurement": "Ki", "setting": "[1]", "value": 0.398, "unit": "nM"},
      {"measurement": "Ki", "setting": "[2]", "value": 39.8, "unit": "nM"},
      {"measurement": "Ki", "setting": "[3]", "value": 1.58, "unit": "nM"}
    ]},
    {"smiles": "CCCOC[C@H]1[C@@H]2CNC[C@@]21c1ccc(Cl)c(Cl)c1", "note": "(relative stereo)", "values": [
      {"measurement": "Ki", "setting": "[1]", "value": 9.55, "unit": "nM"},
      {"measurement": "Ki", "setting": "[2]", "value": 251, "unit": "nM"},
      {"measurement": "Ki", "setting": "[3]", "value": 31.6, "unit": "nM"}
    ]},
    {"smiles": "CC(C)OC[C@H]1[C@@H]2CNC[C@@]21c1ccc(Cl)c(Cl)c1", "note": "(relative stereo)", "values": [
      {"measurement": "Ki", "setting": "[1]", "value": 39.8, "unit": "nM"},
      {"measurement": "Ki", "setting": "[2]", "value": 251, "unit": "nM"},
      {"measurement": "Ki", "setting": "[3]", "value": 200, "unit": "nM"}
    ]},
    {"smiles": "CCOC[C@H]1[C@@H]2CN(C)C[C@]12c1ccc(Cl)c(Cl)c1", "note": "(relative stereo)", "values": [
      {"measurement": "Ki", "setting": "[1]", "value": 1.26, "unit": "nM"},
      {"measurement": "Ki", "setting": "[2]", "value": 39.8, "unit": "nM"},
      {"measurement": "Ki", "setting": "[3]", "value": 15.8, "unit": "nM"}
    ]},
    {"smiles": "Clc1ccc([C@]23CNC[C@H]2[C@@H]3COC2CCC2)cc1Cl", "note": "(relative stereo)", "values": [
      {"measurement": "Ki", "setting": "[1]", "value": 0.316, "unit": "nM"},
      {"measurement": "Ki", "setting": "[2]", "value": 3.98, "unit": "nM"},
      {"measurement": "Ki", "setting": "[3]", "value": 0.501, "unit": "nM"}
    ]},
    {"smiles": "COC[C@H]1[C@@H]2CNC[C@@]21c1ccc2ccccc2c1", "note": "(relative stereo)", "values": [
      {"measurement": "Ki", "setting": "[1]", "value": 12.6, "unit": "nM"},
      {"measurement": "Ki", "setting": "[2]", "value": 398, "unit": "nM"},
      {"measurement": "Ki", "setting": "[3]", "value": 316, "unit": "nM"}
    ]}
  ]
}
